Active and inactive are the calls of the source. The calls are words filed in the database; no cut-off is given here.
Key:
[1] = tested on: von Hippel-Lindau disease tumor suppressor/Epidermal growth factor receptor (Homo sapiens), P00533+P40337 [UNDEFINED MUTATION]; experiment: Protac activity at VHL/EGFR del19 mutant in human HCC827 cells assessed as maximal induction of EGFR degradation at 33 nM measured after 48 hrs by Western blot analysis; assay type: cell-based
Method in brief: (§1)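 HCC827 cells seeded at 0.5–1 × 10⁶ per well, then treated at the stated concentrations for 48 h. EGFR by Western blot; n = 3. DC₅₀ (concentration giving 50% EGFR loss) by nonlinear regression, log(inhibitor) vs response.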

HCC827 [2] = experiment: Induction of apoptosis in human HCC827 cells assessed as apoptotic cells at 10 nM measured after 48 hrs by AnnexinV-FITC/propidium iodide staining based flow cytometry analysis relative to control; assay type: functional
Method in brief: (§2)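 To measure apoptosis, cells were seeded at 0.5–1 × 10⁶ per well, grown 24 h, then treated for 48 h. Collected cells were stained with an Annexin V-FITC apoptosis detection kit following its instructions, and apoptosis rate was read by flow cytometry. n = 2.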

[3] = tested on: von Hippel-Lindau disease tumor suppressor/Epidermal growth factor receptor (Homo sapiens), P00533+P40337 [UNDEFINED MUTATION]; experiment: Protac activity at VHL/EGFR del19 mutant in human HCC827 cells assessed as induction of EGFR degradation at 33 nM incubated for 24 hrs measured following drug wash-out for 48 hrs by Western blot analysis; assay type: cell-based
Method in brief: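 HCC827 cells (RPMI-1640, 10% heat-inactivated FBS, 1% sodium pyruvate, 1% glutamine, 37 °C, 5% CO₂) treated at 33 nM for 24 h. Medium then replaced with compound-free medium, and protein harvested at the stated times. EGFR read by Western blot; n = 2.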

[4] = tested on: von Hippel-Lindau disease tumor suppressor/Epidermal growth factor receptor (Homo sapiens), P00533+P40337 [UNDEFINED MUTATION]; experiment: Protac activity at VHL/EGFR del19 mutant in human HCC827 cells assessed as induction of EGFR degradation at 33 nM measured after 24 hrs by Western blot analysis; assay type: cell-based
Method in brief: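 HCC827 cells seeded at 0.5–1 × 10⁶ per well, grown 24 h, then treated at the stated concentrations for 24 h. EGFR^del19 level by Western blot with anti-EGFR antibody and β-actin loading control.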

[5] = tested on: von Hippel-Lindau disease tumor suppressor/Epidermal growth factor receptor (Homo sapiens), P00533+P40337 [UNDEFINED MUTATION]; experiment: Protac activity at VHL/EGFR del19 mutant in human HCC827 cells assessed as induction of EGFR degradation at 0.1 to 0.3 nM precultured in medium without FBS followed by incubation with compound for 16 hrs by Western blot analysis; assay type: cell-based; conditions: dose 0.1-0.3 nM
Method in brief: (§3)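 HCC827 or H1975 cells precultured 8 h in medium with or without FBS, then treated at the stated concentrations for 16 h. EGFR protein by Western blot; n = 3.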

[6] = tested on: von Hippel-Lindau disease tumor suppressor/Epidermal growth factor receptor (Homo sapiens), P00533+P40337 [UNDEFINED MUTATION]; experiment: Protac activity at VHL/EGFR del19 mutant in human HCC827 cells assessed as induction of EGFR degradation at 33 nM by Western blot analysis; assay type: cell-based; conditions: time 12-72 hrs, TDE = time-dependent effect
Method in brief: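 Time course in HCC827 cells at 33 nM, with protein harvested at each stated time point. EGFR^del19 detected by Western blot.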

NCI-H1975 = experiment: Induction of apoptosis in human NCI-H1975 cells at 333 to 1000 nM measured after 48 hrs by AnnexinV-FITC/propidium iodide staining based flow cytometry analysis; assay type: functional, cell-based; conditions: dose 333-1000 nM; method in brief: as §2
[7] = tested on: von Hippel-Lindau disease tumor suppressor/Epidermal growth factor receptor (Homo sapiens), P00533+P40337 [UNDEFINED MUTATION]; experiment: Protac activity at VHL/EGFR del19 mutant in human HCC827 cells assessed as induction of EGFR degradation by measuring reduction in EGFR phosphorylation at 3 nM incubated for 48 hrs by Western blot analysis; assay type: cell-based
Method in brief: (§4)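 HCC827 or H1975 cells treated at the stated concentrations for 48 h. Lysates probed by Western blot for EGFR, P-EGFR, Akt and P-Akt (each 1:1000); n = 2.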

[8] = tested on: von Hippel-Lindau disease tumor suppressor/Epidermal growth factor receptor (Homo sapiens), P00533+P40337 [L858R,T790M]; experiment: Protac activity at VHL/EGFR L858R/T790M mutant in human H1975 cells assessed as induction of degradation of EGFR at 333 nM incubated for 48 hrs measured after compound wash-out for 48 hrs by Western blot analysis; assay type: cell-based; conditions: NCI-H1975
Method in brief: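 H1975 cells (RPMI-1640, 10% heat-inactivated FBS) exposed to 333 nM for 48 h. Medium then replaced with compound-free medium, and lysates collected at the stated times. EGFR read by Western blot; n = 2.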

[9] = tested on: von Hippel-Lindau disease tumor suppressor/Epidermal growth factor receptor (Homo sapiens), P00533+P40337 [UNDEFINED MUTATION]; experiment: Protac activity at VHL/EGFR del19 mutant in human HCC827 cells assessed as induction of EGFR degradation at 0.033 uM pretreated with autophagy inhibitor, chloroquine for 2 hrs followed by incubation with compound for 24 hrs by Western blot analysis; assay type: cell-based
HCC827 [10] = experiment: Inhibition of colony formation in human HCC827 cells at 1 nM incubated for 15 days by crystal violet staining based analysis; assay type: functional, cell-based; conditions: time 15.0 day
Method in brief: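 Colony formation: 200 cells per well were seeded and incubated 24 h, then kept with compound for 15 days. After three PBS washes, cells were fixed in cold 75% ethanol and stained with 0.1% crystal violet in water for 1 h. Colonies were counted.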

[11] = target: T1, von Hippel-Lindau disease tumor suppressor/Epidermal growth factor receptor (Homo sapiens, UniProt P00533+P40337); experiment: Protac activity at VHL/EGFR del19 mutant in human HCC827 cells assessed as induction of EGFR degradation measured after 48 hrs by Western blot analysis; assay type: cell-based; method in brief: as §1
[12] = tested on: von Hippel-Lindau disease tumor suppressor/Epidermal growth factor receptor (Homo sapiens), P00533+P40337 [L858R,T790M]; experiment: Protac activity at VHL/EGFR L858R/T790M mutant in human H1975 cells assessed as induction of degradation of EGFR by measuring reduction in EGFR phosphorylation at 100 nM incubated for 48 hrs by Western blot analysis; assay type: cell-based; conditions: NCI-H1975; method in brief: as §4
[13] = tested on: von Hippel-Lindau disease tumor suppressor/Epidermal growth factor receptor (Homo sapiens), P00533+P40337 [L858R,T790M]; experiment: Protac activity at VHL/EGFR L858R/T790M mutant in human H1975 cells assessed as maximal induction of degradation of EGFR incubated for 48 hrs by Western blot analysis relative to control; assay type: cell-based; conditions: NCI-H1975
Method in brief: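 H1975 cells exposed to the stated concentrations for 48 h. EGFR by Western blot; n = 3. DC₅₀ by nonlinear regression, log(inhibitor) vs response.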

[14] = target: T1, von Hippel-Lindau disease tumor suppressor/Epidermal growth factor receptor; experiment: Protac activity at VHL/EGFR in human A431 cells assessed as induction of degradation of EGFR at 0.1 to 3.3 uM incubated for 48 hrs by Western blot analysis; assay type: cell-based; conditions: A-431, dose 0.1-3.3 µM
HCC827 [15] = experiment: Induction of apoptosis in human HCC827 cells assessed as apoptotic cells at 100 nM measured after 48 hrs by AnnexinV-FITC/propidium iodide staining based flow cytometry analysis relative to control; assay type: functional; method in brief: as §2
[16] = tested on: von Hippel-Lindau disease tumor suppressor/Epidermal growth factor receptor (Homo sapiens), P00533+P40337 [UNDEFINED MUTATION]; experiment: Protac activity at VHL/EGFR del19 mutant in human HCC827 cells assessed as induction of EGFR degradation at 0.033 uM pretreated with VHL ligand, VHL-L for 2 hrs followed by incubation with compound for 24 hrs by Western blot analysis; assay type: cell-based
[17] = tested on: von Hippel-Lindau disease tumor suppressor/Epidermal growth factor receptor (Homo sapiens), P00533+P40337 [L858R,T790M]; experiment: Protac activity at VHL/EGFR L858R/T790M mutant in human H1975 cells assessed as induction of degradation of EGFR at 100 to 333 nM precultured in medium without FBS followed by incubation with compound for 16 hrs by Western blot analysis; assay type: cell-based; conditions: NCI-H1975, dose 100-333 nM; method in brief: as §3

Cc1ncsc1-c1ccc(CNC(=O)[C@@H]2C[C@@H](O)CN2C(=O)[C@@H](NC(=O)CCCCCCN2CCN(c3ccc(Nc4ncc5nc(Nc6ccccc6)n(C6CCCC6)c5n4)cc3)CC2)C(C)(C)C)cc1
Emax [1]: 80.4%
Activity (HCC827 [2]): 31.07%
Activity [3]: inactive
Activity [4]: Active
Activity [5]: Active
Activity [6]: Tde
Activity (NCI-H1975): inactive
Activity [7]: Active
Activity [8]: Active
Activity [9]: inactive
inhibition (HCC827 [10]): Active
DC50 [11]: 0.51 nM
Activity [12]: Active
Emax [13]: 90.3%
Activity [14]: inactive
Activity (HCC827 [15]): 44.8%
Activity [16]: Active
Activity [17]: Active
